Holding throughout (assay type): functional, cell-based
Experiment [1] relates to L1210. Nature of the experiment: Cytostatic activity against mouse L1210 cells assessed as inhibition of cell proliferation after 48 hrs by coulter counting analysis. In outline: (§1)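 Anti-proliferative screen in murine leukemia L1210, human T-lymphocyte CEM and human cervix carcinoma HeLa cultures. The value reported is the IC50, the concentration that inhibits cell proliferation by 50%.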

For experiment [2], the system named is CCRF-CEM. The experiment can be described thus: Cytostatic activity against human CEM cells assessed as inhibition of cell proliferation after 72 hrs by coulter counting analysis. A digest of the protocol:
as §1

Experiment [3] concerns HeLa. Nature of the experiment: Cytostatic activity against human HeLa cells assessed as inhibition of cell proliferation after 72 hrs by coulter counting analysis. In outline:
as §1

Experiment [4] has as its system CAKI-1. The experiment can be described thus: Cytostatic activity against human Caki1 cells assessed as inhibition of cell proliferation after 96 hrs by coulter counting analysis. Conditions: CAKI-1, 96 h. A digest of the protocol:
(§2)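 Anti-proliferative testing extended to human kidney Caki-1 and human liver Huh-7 tumour cells. The value reported is the IC50, the concentration that inhibits tumour cell growth by 50%.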

The subject of experiment [5] is Huh-7. Nature of the experiment: Cytostatic activity against human HuH7 cells assessed as inhibition of cell proliferation after 96 hrs by coulter counting analysis. The conditions noted are these: Huh-7, 96 h. In outline: as §2

Each structure is given as a SMILES string.

Results on 15 molecules are retold here after ChEMBL document CHEMBL3286189, “Discovery and SAR studies of a novel class of cytotoxic 1,4-disubstituted piperidines via Ugi reaction” (Eur J Med Chem, 2014).

A word on the IC50: it is the concentration that gives 50% inhibition.

Regarding `COC(=O)C[C@H](NC(=O)OC(C)(C)C)C(=O)N(CC(=O)OC)C1(C(=O)NCc2ccccc2)CCN(Cc2ccccc2)CC1`, the IC50 in experiment [1] (Mus musculus, L1210, 48 h) was 49 µM; in experiment [2] (Homo sapiens, CCRF-CEM, 72 h) it was 46 µM; in experiment [3] (Homo sapiens, HeLa, 72 h) it was 32 µM.

As to `CC(C)(C)OC(=O)N1CCC[C@H]1C(=O)N(Cc1ccccc1)C1(C(=O)NCc2ccccc2)CCN(Cc2ccccc2)CC1`, the IC50 is 61 µM in experiment [1] (Mus musculus, L1210, 48 h); more than 50 µM in experiment [2] (Homo sapiens, CCRF-CEM, 72 h); 137 µM in experiment [3] (Homo sapiens, HeLa, 72 h).

On to `CC(C)(C)OC(=O)N[C@@H](Cc1c[nH]c2ccccc12)C(=O)N(Cc1ccccc1)C1(C(=O)NCc2ccccc2)CCN(Cc2ccccc2)CC1`, for which the IC50 was 4.6 µM in experiment [1] (Mus musculus, L1210, 48 h); 5.9 µM in experiment [2] (Homo sapiens, CCRF-CEM, 72 h); 5.9 µM in experiment [3] (Homo sapiens, HeLa, 72 h); 14 µM in experiment [4]; 6.6 µM in experiment [5].

Take `CC(C)(C)OC(=O)N[C@@H](CC(=O)O)C(=O)N(Cc1ccccc1)C1(C(=O)NCc2ccccc2)CCN(Cc2ccccc2)CC1`: the IC50 in experiment [1] (Mus musculus, L1210, 48 h) was 164 µM; in experiment [2] (Homo sapiens, CCRF-CEM, 72 h), more than 200 µM; in experiment [3] (Homo sapiens, HeLa, 72 h), more than 200 µM.

For the molecule `COC(=O)C[C@H](N)C(=O)N(Cc1ccccc1)C1(C(=O)NCc2ccccc2)CCN(Cc2ccccc2)CC1`, the IC50 amounted to 90 µM in experiment [1] (Mus musculus, L1210, 48 h); 104 µM in experiment [2] (Homo sapiens, CCRF-CEM, 72 h); 100 µM in experiment [3] (Homo sapiens, HeLa, 72 h).

For the molecule `CCC(C)N(C(=O)[C@@H](N)Cc1ccccc1)C1(C(=O)NCc2ccccc2)CCN(Cc2ccccc2)CC1` (stereo partly specified), the IC50 in experiment [1] (Mus musculus, L1210, 48 h) was 81 µM; in experiment [2] (Homo sapiens, CCRF-CEM, 72 h) it was 99 µM; in experiment [3] (Homo sapiens, HeLa, 72 h), 90 µM.

Consider `CCC(C)N(C(=O)[C@@H](N)CC(=O)OC)C1(C(=O)NCc2ccccc2)CCN(Cc2ccccc2)CC1` (stereo partly specified), for which the IC50 in experiment [1] (Mus musculus, L1210, 48 h) is 244 µM; in experiment [2] (Homo sapiens, CCRF-CEM, 72 h) it was 238 µM; in experiment [3] (Homo sapiens, HeLa, 72 h), more than 250 µM.

On to `CCC(C)N(C(=O)[C@@H](N)CC(=O)OC)C1(C(=O)NCc2ccccc2)CCNCC1` (stereo partly specified), for which the IC50 was more than 250 µM in experiment [1] (Mus musculus, L1210, 48 h); more than 250 µM in experiment [2] (Homo sapiens, CCRF-CEM, 72 h); more than 250 µM in experiment [3] (Homo sapiens, HeLa, 72 h).

For the molecule `CCC(C)N(C(=O)[C@H](CC(=O)OC)NC(=O)OCc1ccccc1)C1(C(=O)NCc2ccccc2)CCN(Cc2ccccc2)CC1` (stereo partly specified), the concentration for half-maximal inhibition (IC50) in experiment [1] (Mus musculus, L1210, 48 h) was found to be 5.3 µM; in experiment [2] (Homo sapiens, CCRF-CEM, 72 h) it was 4.5 µM; in experiment [3] (Homo sapiens, HeLa, 72 h), 4.3 µM; in experiment [4], 8.7 µM; in experiment [5], 6.4 µM.

On to `C=CCOC(=O)N1CCC(C(=O)NCc2ccccc2)(N(Cc2ccccc2)C(=O)[C@H](Cc2ccccc2)NC(=O)OC(C)(C)C)CC1`, for which the IC50 in experiment [1] (Mus musculus, L1210, 48 h) turned out to be 4.2 µM; in experiment [2] (Homo sapiens, CCRF-CEM, 72 h) it was 4.7 µM; in experiment [3] (Homo sapiens, HeLa, 72 h), 7 µM; in experiment [4], 12 µM; in experiment [5] it was 8.1 µM.

As to `CC(C)(C)NC(=O)C1(N(C(=O)[C@H](Cc2ccccc2)NC(=O)OCc2ccccc2)C2CC2)CCN(C(=O)OC(C)(C)C)CC1`, the IC50 in experiment [1] (Mus musculus, L1210, 48 h) was 17 µM; in experiment [2] (Homo sapiens, CCRF-CEM, 72 h), 15 µM; in experiment [3] (Homo sapiens, HeLa, 72 h) it was 148 µM.

As for `CCC(C)N(C(=O)[C@@H](NC(=O)OCc1ccccc1)[C@@H](C)CC)C1(C(=O)NCc2ccccc2)CCN(Cc2ccccc2)CC1` (stereo partly specified), the IC50 in experiment [1] (Mus musculus, L1210, 48 h) is 83 µM; in experiment [2] (Homo sapiens, CCRF-CEM, 72 h), 111 µM; in experiment [3] (Homo sapiens, HeLa, 72 h) it was 119 µM.

As to `CC[C@H](C)[C@H](NC(=O)OCc1ccccc1)C(=O)N(C1CC1)C1(C(=O)NCc2ccccc2)CCN(Cc2ccccc2)CC1`, the IC50 was 11 µM in experiment [1] (Mus musculus, L1210, 48 h); 16 µM in experiment [2] (Homo sapiens, CCRF-CEM, 72 h); 30 µM in experiment [3] (Homo sapiens, HeLa, 72 h).

Turning to `COC(=O)C[C@H](NC(=O)OC(C)(C)C)C(=O)N(Cc1ccccc1)C1(C(=O)NCc2ccccc2)CCN(Cc2ccccc2)C1` (single isomer, unassigned; diastereomer 2), the IC50 in experiment [1] (l1210) was 9 µM; in experiment [2] (ccrf-cem), 22 µM; in experiment [3] (Homo sapiens, HeLa, 72 h) it was 18 µM.

With `COC(=O)C[C@H](NC(=O)OC(C)(C)C)C(=O)N(Cc1ccccc1)C1(C(=O)NCc2ccccc2)CCN(Cc2ccccc2)C1` (single isomer, unassigned; diastereomer-1), the IC50 in experiment [1] (Mus musculus, L1210, 48 h) worked out at 6.2 µM; in experiment [2] (Homo sapiens, CCRF-CEM, 72 h), 19 µM; in experiment [3] (hela), 16 µM.
